The values below come from paper PMC12646499 (Journal of Chemical Information and Modeling, 2025).

The test system of one data set is PD-L1. The settings on record: ligand in PDB 5N2F; cited from earlier work.
The target in another data set is PD-1–PD-L1 interaction (Homo sapiens, UniProt Q9NZQ7). As to the kind of experiment: PD-1–PD-L1 TR-FRET assay. Type of data set: binding. In outline:
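Test compound (from 5 mM DMSO stock, diluted in PBS) was preincubated 10 min with biotin-PD-L1 (added at 11 μg/mL) at room temperature in the dark. Eu-PD-1 (0.8 μg/mL) plus acceptor dye was then added for 1.5 h. Single doses were 5 and 25 μM final; dose-response used a 5:1 serial dilution. The 665/620 nm ratio (excitation 337 nm) was normalised to controls with and without PD-L1, in triplicate. IC50 came from nonlinear regression.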
(TR-FRET usually uses a lanthanide donor and a delayed reading to cut background.)

The subject of a further data set is human PD-L1. The settings on record: binds human PD-L1; previously published; cited from earlier work.
For data set [1] the following is noted: tested in clinical trials but discontinued; cited from earlier work.
The subject of data set [2] is LS 180 colorectal adenocarcinoma cells bearing the K-Ras G12D mutation. As to the kind of experiment: MTT cell toxicity assay in LS 180 cells. In kind it is cell-based. The settings on record: 48 h. In outline: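 LS 180 cells were grown in DMEM with 10% FBS at 37 °C and 5% CO2, then seeded at 5000 cells/well in DMEM with 5% FBS and left to attach for 24 h. Test compound was added at 10, 4, 1.6 or 0.64 μM final, with 0.2% DMSO, in sextuplicate, for 48 h. MTT (0.35 mg/mL final) was added for 4 h, then DMF/SDS/HCl/acetic acid stop solution overnight at room temperature. A570 was read as % survival versus no compound.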
On the technique in general: Tetrazolium assays rely on reduction of a dye to a coloured formazan, in cell work by metabolically active cells.

Sequence of PD-1–PD-L1 interaction (Q9NZQ7 19-238 limits assumed): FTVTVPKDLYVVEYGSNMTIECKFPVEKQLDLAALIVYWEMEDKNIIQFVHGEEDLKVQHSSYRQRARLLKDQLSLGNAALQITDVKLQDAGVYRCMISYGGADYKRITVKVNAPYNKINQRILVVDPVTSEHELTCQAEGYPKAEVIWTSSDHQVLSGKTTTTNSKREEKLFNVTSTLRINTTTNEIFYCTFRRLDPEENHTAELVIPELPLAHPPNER

With `Cc1c(COc2cc(F)c(CNC[C@@H](O)CC(=O)O)cc2F)cccc1-c1ccc2c(c1)OCCO2` [BMS-200], the IC50 (in general, the concentration at which inhibition is half-maximal) with PD-L1 is 3.1 nM.

Take `Cc1c(Nc2nccc3cc(CN4CC[C@@H](O)C4)cnc23)cccc1-c1cccc(-c2nc3cc(CN4CC[C@@H](C(=O)O)C4)cc(C#N)c3o2)c1C` [INCB086550]: the IC50 was 5.6 nM at PD-1–PD-L1 interaction and 3.1 nM with human PD-L1. Also, the “activity at 5 μM (in words)” value on PD-1–PD-L1 interaction (5 μM) is “complete loss of activity”. For the same molecule, in data set [1], the “toxicity in clinical trials (in words)” value was “high toxicity”.

As for `C#Cc1c(F)ccc2cc(O)cc(-c3ncc4c(N5CC6CCC(C5)N6)nc(OC[C@@]56CCCN5C[C@H](F)C6)nc4c3F)c12` [MRTX1133], the GI50 result in data set [2] is listed as “submicromolar”.
